Shown are actives, neighbours in structure and some others; about 2.9% of the full set was active somewhere.
VIM-2 inhibitor: blocks Pseudomonas aeruginosa VIM-2 metallo-beta-lactamase | purified VIM-2, nitrocefin hydrolysis, epi-absorbance fluorescence | inhibition, % at 5.6 µM | 0.89% of 290,000 active | AID 1527;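 active = inhibition above the mean of all tested compounds plus 3 SD, cutoff set per screening run, cut at about 7.5% in these data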;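 note: red hydrolysis product quenches plate fluorescence so inhibitors raise well fluorescence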
NLRP3 yeast inh: inhibitors of NALP3 inflammasome in yeast. Yeast reconstituted NLRP3/ASC/caspase-1, beta-gal luminescence, 24 h. inhibition, % at 10 µM. 0.39% of 330,000 active;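 active = inhibition of 50% or more; inactive = inhibition below 50%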
IMP-1 inhibitor: inhibitors of Pseudomonas aeruginosa IMP-1 metallo-beta-lactamase; purified IMP-1, nitrocefin hydrolysis, epi-absorbance fluorescence; inhibition, % at 5.6 µM; 0.45% of 290,000 active;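 active = inhibition above the mean plus 3 SD of all compounds in the same screening run, cut at about 4.5% in these data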
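Test system: recombinant IMP-1 enzyme, purified / Medium: HEPES buffer pH 7.1 with ZnSO4 and Brij 35 / Doses: single dose, 5.6 µM / Times: 25 °C, 15 min preincubation, 25 min reaction / Detection: Epi-absorbance via hydrolysed-nitrocefin quenching of white-plate fluorescence, 480/530 nm, EDTA stop / Evaluation: percent inhibition from optical density relative to buffer-blank wells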
NALP1 inh: inhibitors of NALP1 inflammasome in yeast | inhibition, % at 10 µM | 0.61% of 280,000 active | S. cerevisiae NALP1/ASC/caspase-1 growth, X-gal OD620, 72 h | AID 2071; in the data active = inhibition mostly above about 24%, no sharp cut-off; inactive = mostly below about 32%
Mot1-301 SUMO: blocks SUMOylation pathway, rescuing yeast Mot1-301 growth. 1% of 320,000 active. growth rescue, % at 18.8 µM. AID 2716. S. cerevisiae Mot1-301 growth rescue, ATP luminescence, 38.5C; percent above DMSO median, 100 means doubled;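 active = every valid replicate shows activation above 250% relative to neutral control wells; inactive = the rest, any valid replicate at or below 250%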
PolyA inh: inhibitors of polyadenylation in S. cerevisiae | S. cerevisiae SKY197-pL101 polyadenylation reporter, beta-gal luminescence; efflux-impaired pdr1/pdr3 knockout yeast; score 100 = 6 SD above DMSO | activity score, % at 12 µM | 0.02% of 300,000 active;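 active = lowest replicate activity score at least 50, where 100 means six control SD above control mean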;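 note: yeast exposed to compound for 9 h at 30 °C; higher score means more reporter readthrough which indicates perturbed polyadenylation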
Mot1 SUMO dose: inhibits SUMO pathway, affecting Mot1-301 yeast growth. shares compounds with Mot1-301 SUMO. S. cerevisiae Mot1-301 galactose growth, ATP luminescence, 24 h; -100 = growth of slx-deleted rescue strain. growth activity, percent, % at 42 µM. 2,300 tested, under 10 active. AID 493004;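 active = Signal drops as the depositor expects, and the fitted half-maximal dose is no more than ten times the top valid tested dose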;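 note: more negative values mean stronger growth rescue toward the control strain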
Large screens that a line does not name were inactive (follow-up assays come after a bar, where shown).

COc1cc(C(=O)Nc2ccc3c(c2)OCCO3)ccc1-n1cnnn1	Mot1-301 SUMO active | Mot1 SUMO dose inactive
CCOC(=O)c1cc(-c2ccc(/C=C3/C(=O)N(c4ccc(C(=O)O)cc4)N=C3C)o2)ccc1Cl	none
Cc1ccc(CN2CC34C=CC(O3)C(C(=O)NCc3ccco3)C4C2=O)cc1 (stereo unspecified)	none
CCCCNC(=O)C1C2C=CC3(CN(Cc4ccc(C)cc4)C(=O)C13)O2 (stereo unspecified)	Mot1-301 SUMO 858.7 | Mot1 SUMO dose inactive
COC(=O)c1ccc2[nH]c(C(C)(C)O)c(C)c2c1	Mot1-301 SUMO 684 | Mot1 SUMO dose inactive
O=C1CCC(C(=O)N2CCN(c3ccccc3)CC2)CN1CC1CCCCC1 (stereo unspecified)	Mot1-301 SUMO 532.2 | Mot1 SUMO dose inactive
Cc1sc2nc(N)sc2c1C	Mot1-301 SUMO active (no result: PolyA inh) | Mot1 SUMO dose inactive
COc1ccc(S(=O)(=O)N2CCC(C(=O)NCCC(=O)Nc3cccc(OC)c3)CC2)cc1	none
C[C@@]12C(=O)Nc3ccc(F)cc3C(=O)N1[C@H]1c3cc(Cl)ccc3OC[C@@H]1[C@@H]2c1ccccc1	Mot1-301 SUMO 409 (no result: VIM-2 inhibitor, IMP-1 inhibitor, NALP1 inh, PolyA inh) | Mot1 SUMO dose inactive
Cc1nc2ccccc2n1/N=C/c1ccc([N+](=O)[O-])s1	none
Cc1ccc(-n2nnnc2SCC(=O)NC2CCS(=O)(=O)C2)c(C)c1 (stereo unspecified)	none (no result: VIM-2 inhibitor, IMP-1 inhibitor, NALP1 inh, Mot1-301 SUMO, PolyA inh)
O=C(CN1CCN(C(=O)c2ccccc2)CC1)Nc1ncc(Br)cc1Br	Mot1-301 SUMO active | Mot1 SUMO dose inactive
CCN1CSC(=S)N(Cc2ccc(OC)cc2)C1	Mot1-301 SUMO active | Mot1 SUMO dose inactive
COc1ccccc1N1CCN(C(=O)c2sc3ncnc(N4CCN(c5ccccn5)CC4)c3c2C)CC1	Mot1-301 SUMO 442.4 | Mot1 SUMO dose inactive
CCOC(=O)c1ccc2c(c1)nc(SCC(=O)c1ccco1)n2CC	none
Cc1ccc(CS(=O)Cc2ccc(C(=O)N3CCN(c4ccccn4)CC3)o2)cc1 (stereo unspecified)	none
CCOC(=O)c1sc2ncnc(N3CCN(c4ccc(OC)cc4)CC3)c2c1C	Mot1-301 SUMO 622.5 | Mot1 SUMO dose inactive
Cc1cc(C)cc(N(CC(=O)Nc2cccc(C)n2)S(=O)(=O)c2c(C)noc2C)c1	Mot1-301 SUMO 528.0 | Mot1 SUMO dose inactive
COc1ccc(N2CCN(C(=O)CNC(=O)Cc3ccc(Cl)cc3)CC2)cc1	Mot1-301 SUMO 410.1 | Mot1 SUMO dose inactive
CC1CC(C)(C)NC(=S)N1CC(=O)NCc1ccc(F)cc1 (stereo unspecified)	Mot1-301 SUMO 835 | Mot1 SUMO dose inactive
Cc1[nH]nc2c1C(c1cccs1)C1=C(CC(C)(C)CC1=O)N2 (stereo unspecified)	Mot1-301 SUMO 661.8 | Mot1 SUMO dose inactive
Cn1c(CCN2CCOCC2)nc2cc(NC(=O)COc3ccccc3)ccc21	Mot1-301 SUMO active | Mot1 SUMO dose inactive
CCCCOc1ccc(C(=O)Nc2ccc(N3CCN(C)CC3)cc2)cc1	Mot1-301 SUMO active | Mot1 SUMO dose inactive
COc1cc(/C=N/NC(=S)Nc2cccc(C(=O)O)c2)cc(OC)c1OC	none
CCOc1ccc2nc(C(C)O)[nH]c2c1 (stereo unspecified)	Mot1-301 SUMO active | Mot1 SUMO dose inactive
COc1ccc(NC(=O)CN(c2ccc(C(C)C)cc2)S(=O)(=O)c2c(C)noc2C)cc1OC	Mot1-301 SUMO 366.9, PolyA inh inconclusive | Mot1 SUMO dose inactive
CCOc1ccc(N(CC(=O)NC2CCC(C)CC2)S(=O)(=O)c2c(C)noc2C)cc1 (stereo unspecified)	Mot1-301 SUMO 461.2 | Mot1 SUMO dose inactive
CN1CCN(C(=O)CCN2C(=O)/C(=C/c3ccccc3Cl)SC2=S)CC1	Mot1-301 SUMO 378 | Mot1 SUMO dose inactive
CCCCS(=O)(=O)/C=C\C1C2C=CC(C2)C1S(=O)(=O)CCCC (stereo unspecified)	none
O=C1C=C(c2ccc(F)cc2OCc2ccccc2)C[C@@H](c2ccc(F)cc2)C1	none (no result: VIM-2 inhibitor, IMP-1 inhibitor, NALP1 inh, PolyA inh)
